# ChEMBL document CHEMBL3580618, “New trisubstituted 1,2,4-triazoles as ghrelin receptor antagonists” (Bioorg Med Chem Lett, 2015)
# Experiments:
# [1] = Retention time of the compound by HPLC analysis; assay type: physicochemical
# [2] = Retention time of the compound by LC-MS analysis; assay type: physicochemical
# [3] = target: T1, Growth hormone secretagogue receptor type 1 (Homo sapiens, UniProt Q92847); test: Displacement of 125I-[His9]-ghrelin from human GHSR1a expressed in LLC-PK1 cells by competitive binding assay; assay type: cell-based
# T1 sequence (Q92847 whole entry): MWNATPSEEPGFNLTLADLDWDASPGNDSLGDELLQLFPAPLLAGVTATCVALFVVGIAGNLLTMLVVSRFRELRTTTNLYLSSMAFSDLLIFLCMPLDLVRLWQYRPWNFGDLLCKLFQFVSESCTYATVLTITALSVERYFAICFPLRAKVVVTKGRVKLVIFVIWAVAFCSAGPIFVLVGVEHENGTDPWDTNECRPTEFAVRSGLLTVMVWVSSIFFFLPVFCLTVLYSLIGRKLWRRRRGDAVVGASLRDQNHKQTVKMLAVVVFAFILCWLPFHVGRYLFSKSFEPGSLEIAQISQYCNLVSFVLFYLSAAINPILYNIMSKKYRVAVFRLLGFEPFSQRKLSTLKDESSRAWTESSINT
# [4] = target: T1, Growth hormone secretagogue receptor type 1; test: Antagonist activity at human GSHR1a expressed in mouse LTK cells assessed as inhibition of ghrelin-induced reporter gene expression after 6 hrs by CRE/luciferase reporter gene assay; assay type: functional, cell-based
# Summary of the method: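 Mouse LTK cells stably expressing human GHS-R1a with luciferase reporter under CRE elements and CMV minimal promoter. Cells incubated 6 h with 1 µM rolipram, test compound at various concentrations and saturating ghrelin. Cells then lysed and bioluminescence read. % inhibition: ghrelin-treated cells = 0%, untreated cells = 100%. Quadruplicate points. IC50 from one experiment for weaker compounds, mean of at least two experiments for nanomolar ones.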
# [5] = target: T1, Growth hormone secretagogue receptor type 1; test: Antagonist activity at GHSR1a (unknown origin) assessed as inhibition of ghrelin-induced intracellular calcium mobilization; assay type: functional, cell-based
# Summary of the method: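 GHS-R1a-expressing cells; [Ca2+]i mobilization read. Compounds failing to raise calcium above 10% of maximal response (100% = 10^-7 M ghrelin) at 10^-5 M were treated as antagonists. […] One experiment, mean points from quadruplicate measurements.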
Structure (SMILES),Retention_time [1],Retention_time [2],IC50 [3],IC50 [4],IC50 [5]
COc1ccc(Cn2c(CCc3ccccc3)nnc2[C@@H](Cc2c[nH]c3ccccc23)NC(=O)c2nccc3ccccc23)cc1,1.93 min,1.85 min,150 nM,73 nM,82 nM
COc1ccc(Cn2c(CCc3ccccc3)nnc2[C@@H](Cc2c[nH]c3ccccc23)NC(=O)c2ccccn2)cc1,–,–,–,6 nM,4.5 nM
COc1ccc(Cn2c(CCc3ccccc3)nnc2[C@H](N)Cc2c[nH]c3ccccc23)cc1,–,–,> 1000 nM,–,–
COc1ccc(Cn2c(CCc3ccccc3)nnc2[C@@H](Cc2c[nH]c3ccccc23)NC(=O)c2ccncc2)cc1,–,–,220 nM,828 nM,–
COc1ccc(Cn2c(CCc3ccccc3)nnc2[C@@H](Cc2c[nH]c3ccccc23)NC(=O)c2cccnc2Br)cc1,1.76 min,1.66 min,250 nM,193 nM,510 nM
COc1ccc(Cn2c(CCc3ccccc3)nnc2[C@@H](Cc2c[nH]c3ccccc23)NC(=O)c2ccc(Cl)nc2)cc1,1.8 min,1.52 min,130 nM,771 nM,1010 nM
COc1ccc(Cn2c(CCc3ccccc3)nnc2[C@@H](Cc2c[nH]c3ccccc23)NC(=O)c2cccnc2N)cc1,1.58 min,1.35 min,380 nM,427 nM,671 nM
COc1ccc(Cn2c(CCc3ccccc3)nnc2[C@@H](Cc2c[nH]c3ccccc23)NC(=O)c2ncccc2O)cc1,1.86 min,1.82 min,240 nM,108 nM,165 nM
COc1ccc(Cn2c(CCc3ccccc3)nnc2[C@@H](Cc2c[nH]c3ccccc23)NC(=O)c2ncccc2C(=O)c2ccccc2)cc1,1.88 min,1.83 min,240 nM,313 nM,230 nM

# Results, then the compound that gave them:
Retention_time [1],Retention_time [2],IC50 [3],IC50 [4],IC50 [5],Structure (SMILES)
1.61 min,1.57 min,122 nM,411 nM,337 nM,COc1ccc(Cn2c(CCc3ccccc3)nnc2[C@@H](Cc2c[nH]c3ccccc23)NC(=O)c2cccnc2)cc1
1.85 min,1.85 min,84 nM,222 nM,88 nM,COc1ccc(Cn2c(CCc3ccccc3)nnc2[C@@H](Cc2c[nH]c3ccccc23)NC(=O)c2cncc(Br)c2)cc1
1.73 min,1.67 min,3 nM,8.8 nM,7 nM,COc1ccc(Cn2c(CCc3ccccc3)nnc2[C@@H](Cc2c[nH]c3ccccc23)NC(=O)c2ncccc2F)cc1
1.84 min,1.67 min,2 nM,2.1 nM,2.1 nM,COc1ccc(Cn2c(CCc3ccccc3)nnc2[C@@H](Cc2c[nH]c3ccccc23)NC(=O)c2cccc(F)n2)cc1
1.82 min,1.65 min,4 nM,2.8 nM,4.6 nM,COc1ccc(Cn2c(CCc3ccccc3)nnc2[C@@H](Cc2c[nH]c3ccccc23)NC(=O)c2ncc(F)cc2F)cc1
1.82 min,1.74 min,3.4 nM,7.5 nM,5.4 nM,COc1ccc(Cn2c(CCc3ccccc3)nnc2[C@@H](Cc2c[nH]c3ccccc23)NC(=O)c2cccc(C)n2)cc1
1.86 min,1.76 min,2 nM,9 nM,7.8 nM,COc1ccc(Cn2c(CCc3ccccc3)nnc2[C@@H](Cc2c[nH]c3ccccc23)NC(=O)c2cccc(OC)n2)cc1
1.55 min,1.5 min,6 nM,21 nM,25 nM,COc1ccc(Cn2c(CCc3ccccc3)nnc2[C@@H](Cc2c[nH]c3ccccc23)NC(=O)c2cccc(N)n2)cc1
1.73 min,1.59 min,42 nM,79 nM,112 nM,COc1ccc(Cn2c(CCc3ccccc3)nnc2[C@@H](Cc2c[nH]c3ccccc23)NC(=O)c2cccc[n+]2[O-])cc1
1.76 min,1.8 min,65 nM,1210 nM,2110 nM,COc1ccc(Cn2c(CCc3ccccc3)nnc2[C@@H](Cc2c[nH]c3ccccc23)NC(=O)c2ccc(N3CCCC3)cn2)cc1
1.9 min,1.87 min,100 nM,126 nM,404 nM,COc1ccc(Cn2c(CCc3ccccc3)nnc2[C@@H](Cc2c[nH]c3ccccc23)NC(=O)c2cc3ccccc3cn2)cc1
